{"source": "paper PMC9924434", "about": "(International journal of pharmaceutics, 2023)", "key": {"[1]": {"details": "ref Mitrović et al., 2021; cited from earlier work"}, "[2]": {"experiment": "Solubility of DK-I-60-3 in lipid mixtures", "assay_type": "physicochemical", "summary_of_the_method": "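DSC on bulk and melted-then-solidified Softisan 154 and on Softisan 154–lecithin mixtures, blank or with 1.0% or 1.5% test compound. Crystallinity index = mixture enthalpy / untreated Softisan 154 enthalpy × 100. PLM: melted mixture dropped onto heated slide, covered, solidified quickly at room temperature, imaged at 400× with crossed polarizers and ¼λ plate. Triplicates, mean ± SD.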"}}, "data": [{"smiles": "[2H]C([2H])([2H])Oc1ccc(-n2nc3c4ccc(OC([2H])([2H])[2H])cc4[nH]cc-3c2=O)cc1", "note": "[DK-I-60-3, 7-methoxy-d3-2-(4-methoxy-d3-phenyl)-2,5-dihydro-3Hpyrazolo[4,3-c]quinolin-3-one]", "values": [{"measurement": "solubility in common organic solvents", "setting": "[1]", "result": "very slightly or slightly soluble"}, {"measurement": "solubility in water and oils commonly used for pharmaceutical formulations", "setting": "[1]", "result": "practically insoluble"}, {"measurement": "saturation solubility of DK-I-60-3 in the lipid mixture", "setting": "[2]; Softisan 154 + lecithin (30%) lipid mixture, by DSC and PLM", "result": 1.0, "unit": "%"}, {"measurement": "DK-I-60-3 solubilized by the lipid matrix", "setting": "[2]; mixture of solid (Softisan 154) and liquid (medium chain triglycerides) lipid, preliminary studies", "result": "< 0.5", "unit": "%"}]}]}
